Bioassay records: PubChem BioAssay, Johns Hopkins Ion Channel Center
Sampled rows, rich in hits. Any-hit rate of the full collection: about 3.7%.
hERG protect = shields human hERG channel from block by proarrhythmic agents; actives 0.51% (n = 310,000); Q12809; CHO-hERG, FluxOR thallium flux, dofetilide IC70 present; activation (rescue from dofetilide block), less the hit threshold, % at 10 µM; AID 1511;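 active = activation above the mean of controls blocked by dofetilide plus 5 SD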;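 note: thallium influx through hERG after potassium depolarization seen as dye fluorescence rise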
KCNK3 block = human KCNK3 channel inhibition, primary screen | CHO-KCNK3 thallium flux, FluxOR fluorescence; stronger effect = lower value | O14649 | actives 0.84% (n = 340,000) | B-score at 10 µM;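 active = B-score under library mean minus 4 SD, starting fluorescence ratio at most library mean plus 5 SD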;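 note: more negative B-score means stronger inhibition of thallium flux through KCNK3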
KCNQ1 act = human KCNQ1 channel potentiation or activation. CHO-K1 KCNQ1, thallium flux FluxOR fluorescence; stronger effect = higher value. P51787. B-score at 10 µM. actives 0.35% (n = 310,000);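 active = fluorescence ratio B-score, a plate-corrected score, at least three library SD, with initial intensity B-score within 5 SD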
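assay system = CHO-K1 cells stably expressing KCNQ1 | medium = assay buffer, equal DMSO in all wells | timing = 37 °C overnight plating, 90-min dark dye load, 20-min compound pretreatment | measured by = kinetic FluxOR thallium fluorescence, 10-s 1-Hz baseline, 110-s post-stimulus read | measure = fluorescence change relative to baseline, converted to B score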
Kir21 inh = Kir2.1 (mouse) channel inhibition; P35561; AID 1672; HEK293-Kir2.1, FluxOR thallium flux fluorescence; stronger effect = lower value; actives 0.85% (n = 310,000); B-score at 10 µM;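 active = fluorescence ratio B-score at or below minus 3 SD of library scores, with starting-brightness B-score within 2 SD, cut at about -4.2 in these data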;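 note: channel flux triggered by added potassium and thallium sulfate stimulus; B-score of peak minus minimum fluorescence over baseline after thallium stimulus; more negative B-score means stronger Kir2.1 block with less thallium influx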
KCNK9 inh = human KCNK9 channel inhibition; Q9NPC2; HEK293 KCNK9, FluxOR thallium flux fluorescence; stronger effect = lower value; B-score at 10 µM; actives 1.2% (n = 310,000); AID 488922;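 active = ratio B-score over 3 SD below the library mean, with starting fluorescence within 5 SD of its mean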;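 note: negative B-score means less thallium flux so channel inhibition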
Target sequence (Q9NPC2 whole entry, looked up): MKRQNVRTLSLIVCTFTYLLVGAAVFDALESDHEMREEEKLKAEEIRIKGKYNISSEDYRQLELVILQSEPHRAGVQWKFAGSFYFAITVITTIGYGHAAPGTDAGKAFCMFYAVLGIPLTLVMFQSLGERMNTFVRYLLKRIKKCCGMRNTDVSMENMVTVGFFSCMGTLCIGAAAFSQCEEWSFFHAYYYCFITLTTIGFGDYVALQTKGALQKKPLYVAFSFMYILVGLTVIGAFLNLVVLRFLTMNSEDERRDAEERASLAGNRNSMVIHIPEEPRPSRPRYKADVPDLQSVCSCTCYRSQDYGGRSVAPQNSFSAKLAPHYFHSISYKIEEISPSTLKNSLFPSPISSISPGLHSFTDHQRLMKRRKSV
KCNQ1 inh = inhibitors of human KCNQ1 potassium channel | actives 1.3% (n = 310,000) | B-score at 10 µM | CHO-K1 KCNQ1, FluxOR thallium flux fluorescence; stronger effect = higher value | P51787 | AID 2642;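 active = compounds whose thallium flux B-score, printed positive for inhibition, exceeds three library SD while starting fluorescence stays within three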;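 note: channel opened by potassium depolarization with thallium stimulus after 20 min compound exposure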
Numbers stand for hits; . = inactive; / = not tested or not shown; ! = not active in a repeat.

SMILES | hERG protect | KCNK3 block | KCNQ1 act | Kir21 inh | KCNK9 inh | KCNQ1 inh
COc1cccc(C(=O)NNC(=O)c2ccccc2)c1 | . | . | . | . | . | .
COc1cc(/C=N/NS(=O)(=O)c2ccc(C)c([N+](=O)[O-])c2)ccc1O | . | . | . | . | . | .
S=c1nc(-c2ccccc2)n(CCCN2CCOCC2)c2c1CCCC2 | 6.8 | . | . | . | . | .
COc1ccc(C(=O)O)cc1S(=O)(=O)Nc1cc(Cl)ccc1N1CCOCC1 | / | . | / | / | / | /
Cc1nn(C2CCS(=O)(=O)C2)c(C)c1CN(C)C(=O)c1cccc(Cl)c1 (stereo unspecified) | / | . | / | / | / | /
CC(C)CCN1C(=O)c2ccc(C(=O)Nc3ccc(Br)cc3C(=O)O)cc2C1=O | . | . | . | . | . | 6
CC(C)Cn1c2c(c(O)c(C(=O)Nc3ccc(F)cc3)c1=O)CCCC2 | . | . | . | . | . | .
CCN(CC)C(=S)NC(=O)c1ccc(Cl)cc1Cl | 13 | . | 17 | . | . | .
CC(/C=N/NC(=O)c1nnn(-c2nonc2N)c1CN(C)C)=C\c1ccco1 | . | . | . | . | . | .
Fc1ccc(CN2CCCN(Cc3nc(-c4ccc5c(c4)OCO5)no3)CC2)cc1 | . | . | . | -6.8 | . | .
CCn1ncc(Cl)c1C(=O)NC(=S)Nc1ccccc1Br | 35 | . | 26 | . | . | .
CC/C(C)=N/NC(=O)c1[nH]c2ccc(C)cc2c1-c1ccccc1 | 5.5 | . | . | . | . | .
CCC(=NN=C(CC)c1ccccc1O)c1ccccc1O | / | -9.9 | / | / | / | /
CCn1c(CNC(=O)c2ccc3c(c2)OCO3)nnc1SCC(=O)Nc1cc(C)ccc1OC | . | . | . | . | . | 8
CCOC(=O)CSc1nc2ccccc2c(=O)n1CC | . | . | . | . | . | .
CCOC(=O)c1c(NC(=O)CSc2nc3cccnc3n2C)sc(C(C)=O)c1C | . | -10.3 | . | . | . | .
Oc1ccc(Br)cc1-c1n[nH]c(=S)n1Cc1ccccc1 | 5.9 | . | 11 | . | . | .
CCOC(=O)c1cc(C)sc1NC(=O)CN1CCN(C(=O)c2ccco2)CC1 | . | . | 9 | . | . | .
COC1(OC)C(/C=C/c2ccc(Cl)cc2)C(C#N)(C#N)C1(OC)OC (stereo unspecified) | . | . | . | . | . | 10
COc1ccccc1CNCc1cccc(Oc2ccccc2)c1 | . | . | 8 | -8.78 | . | .
CCOC(=O)c1cc(-c2ccc(Cl)cc2)nc2onc(C)c12 | . | / | . | . | -8 | .
COc1ccc(/C(N)=N/OC(=O)c2ccc3c(c2)OCO3)cc1OC | 5.9 | . | . | . | . | .
Cc1c(Cl)ccc2sc(N3CCN(C(=O)C4=COCCO4)CC3)nc12 | . | . | . | . | . | .
CCC(C)(C)n1nnnc1C(c1ccncc1)N1CCC(Cc2ccccc2)CC1 (stereo unspecified) | . | . | . | . | . | .
O=C1CN(C(=O)CCCc2c[nH]c3ccccc23)c2ccccc2N1 | . | . | . | -5.7 | . | .
SMILES | hERG protect | KCNK3 block | KCNQ1 act | Kir21 inh | KCNK9 inh | KCNQ1 inh
CCOc1ccccc1/C=C/C(=O)N1CCN(C(=O)c2ccco2)CC1 | / | . | / | / | / | /
CC(NS(=O)(=O)CCNC(=O)c1ccccc1)c1ccccc1 (stereo unspecified) | . | . | . | . | . | .
CN(C)c1ccc(C(C(=O)NC2CCCC2)N(C(=O)c2ccco2)C2CC2)cc1 (stereo unspecified) | . | . | . | . | . | .
O=C1CCC(/C=C/c2ccccc2)=NN1Cc1ccccc1 | . | . | . | . | . | .
CC(=O)C1=C(C)NC(SCC(=O)c2ccc(F)cc2)=C(C#N)C1c1ccco1 (stereo unspecified) | . | . | . | . | . | .
O=C1CSC(c2ccccc2F)N1c1cc(Cl)ccc1O (stereo unspecified) | . | . | . | -6 | . | .
CCOC(=O)C1=C(Nc2ccccc2)CC(C)(O)C(C(=O)OCC)C1c1ccc(Cl)cc1 (stereo unspecified) | / | -9.94! | / | / | / | /
Nc1ccccc1C(=O)NCCCN1CCN(c2cccc(Cl)c2)CC1 | . | . | . | . | . | .
COc1ccc(-n2c(=S)[nH]c3ccccc3c2=S)cc1 | . | . | 16 | . | . | .
CC(C)N1CCc2c(sc(NC(=O)c3cc(-c4cccs4)nc4ccccc34)c2C(N)=O)C1 | . | . | . | . | -6.85 | .
O=C1C=CC(=C(c2ccc(O)cc2)c2ccc(O)cc2)C=C1 | / | . | / | / | / | /
COc1nc(Nc2ccc([N+](=O)[O-])cc2)nc(NC2CCCCC2)n1 | . | . | . | . | -7.14 | .
COC(=O)C1=CN(CCCN2CCCC2=O)C=C(C(=O)OC)C1c1cccs1 | . | . | . | . | . | .
CCCCCCc1cc2cc(C(=O)NC)c(=N)oc2cc1O | . | . | . | . | . | .
O=C(NC(=Nc1nc2ccccc2o1)NC(=O)c1ccccc1)c1ccccc1 | . | . | . | . | . | .
Cc1ccc(S(=O)(=O)NCCNc2ccc(Br)c(C)c2)cc1 | / | . | / | / | / | /
O=c1[nH]c(C2CCN(S(=O)(=O)c3ccc4c(c3)OCCO4)CC2)nc2c1nnn2Cc1ccc(F)cc1 | . | . | . | . | . | .
CC(=O)Nc1cccc(-c2nnc3c4ccccc4c(C)nn23)c1 | 52 | / | . | . | . | .
O=C(Cn1cnc2ccccc2c1=O)NCCC(=O)Nc1ccccc1C(F)(F)F | . | . | . | . | . | .
CC(N=C1NS(=O)(=O)c2ccccc21)C(=O)NCc1ccc(F)cc1 (stereo unspecified) | / | . | / | / | / | /
CC(=O)NNC(=O)c1[nH]c2ccc(Cl)cc2c1-c1ccccc1 | . | . | . | . | . | .
COc1ccc(OC)c(CN2CCN(CCc3ccccc3)C(CCO)C2)c1 (stereo unspecified) | . | . | . | . | . | .
CCc1ccc(S(=O)(=O)NCCc2cn3ccc(C)cc3n2)s1 | . | . | . | -8.85 | . | .
CCS(=O)(=O)c1nc(S(=O)(=O)c2ccc(Cl)cc2)c(N2CCOCC2)s1 | . | . | . | . | . | .
Cc1cccc(CN2CCC(CNC(=O)Cn3ncc4c([nH]c5ccccc54)c3=O)CC2)c1 | . | . | . | . | . | .
CCOc1ccc(Nc2ccc([N+](=O)[O-])c3nonc23)cc1 | . | . | . | . | . | 7
N#CC1=C2SCN(c3ccccc3)CN2C(=O)CC1c1cccs1 (stereo unspecified) | . | . | . | . | . | .
CCN(CC)c1ncnc2c1cnn2Cc1ccc(C)cc1 | . | . | . | . | . | .
O=C(NC(=S)N1CCc2ccccc21)c1ccc(Br)o1 | 12 | . | 81 | . | . | .
